In ChEMBL document CHEMBL4673214, “Synthesis and antibacterial bioactivities of cationic deacetyl linezolid amphiphiles” (Eur J Med Chem, 2018):
Converted amounts (≈) assume the structure as drawn. The source made the active and inactive calls. No cut-off for these calls is given here.

Legend:
[1] = tested on: Cell membrane; test: Induction of cytoplasmic membrane depolarization in Staphylococcus aureus ATCC 29213 at 20 ug/ml measured for 12 mins by DiSC35 dye-based fluorescence assay; type: subcellular; details: dose 20.0 µg/ml
Summary of the method: (§1)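 Mid-log bacteria were washed and resuspended at ~10^8 CFU/mL: S. aureus in PBS, E. coli in 5 mM HEPES/5 mM glucose/100 mM KCl (1:1:1). Cells were loaded with diSC35 (10 µM stock) for 30 min (S. aureus) or 40 min (E. coli, plus EDTA). Fluorescence (ex 622/em 670 nm) was read for an 8 min baseline, then every 2 min for 12 min after compound at 20 µg/mL final. Water served as control.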

[2] = tested on: Cell membrane; test: Induction of cytoplasmic membrane depolarization in Escherichia coli ATCC 25922 at 20 ug/ml measured for 12 mins by DiSC35 dye-based fluorescence assay; type: subcellular; details: dose 20.0 µg/ml; summary of the method: as §1
[3] = tested on: Cell membrane; test: Induction of outer membrane permeabilization in Escherichia coli ATCC 25922 at 20 ug/ml measured for 12 mins by NPN dye based fluorescence assay; details: dose 20.0 µg/ml
Summary of the method: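 Mid-log E. coli in HEPES/glucose/KCl at ~10^8 CFU/mL was preincubated 40 min with N-phenylnaphthylamine (10 µM stock). Fluorescence (ex 350/em 420 nm) was read for an 8 min baseline, then every 2 min for 12 min after compound at 20 µg/mL final. Water served as control.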

[4] = tested on: Cell membrane; test: Induction of inner membrane permeabilization in Escherichia coli ATCC 25922 at 20 ug/ml measured for 12 mins by propidium iodide staining based fluorescence microscopic analysis; details: dose 20.0 µg/ml
Summary of the method: (§2)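 Mid-log bacteria were washed and resuspended at ~10^8 CFU/mL and preincubated with propidium iodide (10 µM stock) for 30 min (S. aureus) or 40 min (E. coli). Fluorescence (ex 535/em 617 nm) was read on a plate for an 8 min baseline, then every 2 min for 12 min after compound at 20 µg/mL final. Water served as control.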

[5] = tested on: Cell membrane; test: Induction of inner membrane permeabilization in Staphylococcus aureus ATCC 29213 at 20 ug/ml measured for 12 mins by propidium iodide staining based fluorescence microscopic analysis; details: dose 20.0 µg/ml; summary of the method: as §2
[6] = tested on: Enterobacteriaceae; test: Antibacterial activity against NDM1 producing carbapenem-resistant Enterobacteriaceae clinical isolate 10 assessed as reduction in bacterial growth incubated for 16 to 20 hrs by CLSI-based broth microdilution method; type: functional; details: time 16-20 hrs
Summary of the method: (§3)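 Clinical isolates tested by broth microdilution in cation-adjusted Mueller-Hinton broth. Cultures grown 4-6 h (~10^8 CFU/mL) were diluted to ~10^6 CFU/mL and mixed 1:1 with compound serial dilutions made from 256 down to 0.5 µg/mL (pre-mixing). Plates held at 37 °C for 16-20 h, then read for growth. Each concentration run in duplicate, whole experiment at least twice.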

[7] = tested on: Enterobacteriaceae; test: Antibacterial activity against NDM1 producing carbapenem-resistant Enterobacteriaceae clinical isolate 8 assessed as reduction in bacterial growth incubated for 16 to 20 hrs by CLSI-based broth microdilution method; type: functional; details: time 16-20 hrs; summary of the method: as §3
[8] = tested on: Enterobacteriaceae; test: Antibacterial activity against NDM1 producing carbapenem-resistant Enterobacteriaceae clinical isolate 7 assessed as reduction in bacterial growth incubated for 16 to 20 hrs by CLSI-based broth microdilution method; type: functional; details: time 16-20 hrs; summary of the method: as §3
[9] = tested on: Enterobacteriaceae; test: Antibacterial activity against NDM1 producing carbapenem-resistant Enterobacteriaceae clinical isolate 6 assessed as reduction in bacterial growth incubated for 16 to 20 hrs by CLSI-based broth microdilution method; type: functional; details: time 16-20 hrs; summary of the method: as §3
[10] = tested on: Enterobacteriaceae; test: Antibacterial activity against NDM1 producing carbapenem-resistant Enterobacteriaceae clinical isolate 5 assessed as reduction in bacterial growth incubated for 16 to 20 hrs by CLSI-based broth microdilution method; type: functional; details: time 16-20 hrs; summary of the method: as §3
[11] = tested on: Enterobacteriaceae; test: Antibacterial activity against NDM1 producing carbapenem-resistant Enterobacteriaceae clinical isolate 4 assessed as reduction in bacterial growth incubated for 16 to 20 hrs by CLSI-based broth microdilution method; type: functional; details: time 16-20 hrs; summary of the method: as §3
[12] = tested on: Enterobacteriaceae; test: Antibacterial activity against NDM1 producing carbapenem-resistant Enterobacteriaceae clinical isolate 3 assessed as reduction in bacterial growth incubated for 16 to 20 hrs by CLSI-based broth microdilution method; type: functional; details: time 16-20 hrs; summary of the method: as §3
[13] = tested on: Enterobacteriaceae; test: Antibacterial activity against NDM1 producing carbapenem-resistant Enterobacteriaceae clinical isolate 2 assessed as reduction in bacterial growth incubated for 16 to 20 hrs by CLSI-based broth microdilution method; type: functional; details: time 16-20 hrs; summary of the method: as §3
[14] = tested on: Enterobacteriaceae; test: Antibacterial activity against NDM1 producing carbapenem-resistant Enterobacteriaceae clinical isolate 1 assessed as reduction in bacterial growth incubated for 16 to 20 hrs by CLSI-based broth microdilution method; type: functional; details: time 16-20 hrs; summary of the method: as §3
[15] = tested on: Klebsiella pneumoniae; test: Antibacterial activity against carbapenem-resistant Klebsiella pneumoniae clinical isolate 10 assessed as reduction in bacterial growth incubated for 16 to 20 hrs by CLSI-based broth microdilution method; type: functional; details: time 16-20 hrs; summary of the method: as §3
[16] = tested on: Klebsiella pneumoniae; test: Antibacterial activity against carbapenem-resistant Klebsiella pneumoniae clinical isolate 9 assessed as reduction in bacterial growth incubated for 16 to 20 hrs by CLSI-based broth microdilution method; type: functional; details: time 16-20 hrs; summary of the method: as §3
[17] = tested on: Klebsiella pneumoniae; test: Antibacterial activity against carbapenem-resistant Klebsiella pneumoniae clinical isolate 8 assessed as reduction in bacterial growth incubated for 16 to 20 hrs by CLSI-based broth microdilution method; type: functional; details: time 16-20 hrs; summary of the method: as §3
[18] = tested on: Klebsiella pneumoniae; test: Antibacterial activity against carbapenem-resistant Klebsiella pneumoniae clinical isolate 7 assessed as reduction in bacterial growth incubated for 16 to 20 hrs by CLSI-based broth microdilution method; type: functional; details: time 16-20 hrs; summary of the method: as §3
[19] = tested on: Klebsiella pneumoniae; test: Antibacterial activity against carbapenem-resistant Klebsiella pneumoniae clinical isolate 6 assessed as reduction in bacterial growth incubated for 16 to 20 hrs by CLSI-based broth microdilution method; type: functional; details: time 16-20 hrs; summary of the method: as §3
[20] = tested on: Klebsiella pneumoniae; test: Antibacterial activity against carbapenem-resistant Klebsiella pneumoniae clinical isolate 5 assessed as reduction in bacterial growth incubated for 16 to 20 hrs by CLSI-based broth microdilution method; type: functional; details: time 16-20 hrs; summary of the method: as §3
[21] = tested on: Klebsiella pneumoniae; test: Antibacterial activity against carbapenem-resistant Klebsiella pneumoniae clinical isolate 4 assessed as reduction in bacterial growth incubated for 16 to 20 hrs by CLSI-based broth microdilution method; type: functional; details: time 16-20 hrs; summary of the method: as §3
[22] = tested on: Klebsiella pneumoniae; test: Antibacterial activity against carbapenem-resistant Klebsiella pneumoniae clinical isolate 3 assessed as reduction in bacterial growth incubated for 16 to 20 hrs by CLSI-based broth microdilution method; type: functional; details: time 16-20 hrs; summary of the method: as §3
[23] = tested on: Klebsiella pneumoniae; test: Antibacterial activity against carbapenem-resistant Klebsiella pneumoniae clinical isolate 2 assessed as reduction in bacterial growth incubated for 16 to 20 hrs by CLSI-based broth microdilution method; type: functional; details: time 16-20 hrs; summary of the method: as §3
[24] = tested on: Enterobacteriaceae; test: Antibacterial activity against NDM1 producing carbapenem-resistant Enterobacteriaceae clinical isolate 9 assessed as reduction in bacterial growth incubated for 16 to 20 hrs by CLSI-based broth microdilution method; type: functional; details: time 16-20 hrs; summary of the method: as §3
[25] = tested on: Salmonella enterica; test: Antibacterial activity against Salmonella enterica ATCC 8387 assessed as reduction in bacterial growth incubated for 16 to 20 hrs by CLSI-based broth microdilution method; type: functional; details: time 16-20 hrs
Summary of the method: (§4)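 Broth microdilution following CLSI, in cation-adjusted Mueller-Hinton broth. Inoculum from a 4-6 h culture (~10^8 CFU/mL), diluted to ~10^6 CFU/mL. Water stocks were serially diluted in MHB (256 to 0.5 µg/mL) and mixed 1:1 with the inoculum. Plates ran 16-20 h at 37 °C. MIC was read visually. Each concentration was tested in duplicate, and the experiment was repeated at least twice.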

[26] = tested on: Escherichia coli; test: Antibacterial activity against Escherichia coli ATCC 25922 assessed as reduction in bacterial growth incubated 16 to 20 hrs by CLSI-based broth microdilution method; type: functional; details: time 16-20 hrs; summary of the method: as §4
[27] = tested on: Enterococcus faecalis; test: Antibacterial activity against Enterococcus faecalis ATCC 29212 assessed as reduction in bacterial growth incubated 16 to 20 hrs by CLSI-based broth microdilution method; type: functional; details: time 16-20 hrs; summary of the method: as §4
[28] = tested on: Klebsiella pneumoniae; test: Antibacterial activity against carbapenem-resistant Klebsiella pneumoniae clinical isolate 1 assessed as reduction in bacterial growth incubated for 16 to 20 hrs by CLSI-based broth microdilution method; type: functional; details: time 16-20 hrs; summary of the method: as §3
[29] = tested on: Staphylococcus aureus; test: Bactericidal activity against early exponential phase of Staphylococcus aureus ATCC 29213 at 4X MIC measured after 6 hrs by time-kill kinetic assay; type: functional, organism-based
Summary of the method: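 S. aureus ATCC 29213 overnight culture diluted 1:10,000 in MHB and shaken at 225 rpm, 37 °C for 2 h to early exponential phase. Exposed to compound at 4× MIC in tubes, 37 °C, 225 rpm. Samples spun down, resuspended in PBS, plated as ten-fold dilutions on MHA overnight at 37 °C, and CFU/mL counted. Biological replicates.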

CN[C@H](CC(C)C)C(=O)N[C@H]1C(=O)N[C@@H](CC(N)=O)C(=O)N[C@H]2C(=O)N[C@H]3C(=O)N[C@H](C(=O)N[C@H](C(=O)O)c4cc(O)cc(O)c4-c4cc3ccc4O)[C@H](O)c3ccc(c(Cl)c3)Oc3cc2cc(c3O[C@@H]2O[C@H](CO)[C@@H](O)[C@H](O)[C@H]2O[C@H]2C[C@](C)(N)[C@H](O)[C@H](C)O2)Oc2ccc(cc2Cl)[C@H]1O [VANCOMYCIN]
Activity [1]: inactive
Activity [2]: inactive
Activity [3]: inactive
Activity [4]: inactive
Activity [5]: inactive
MIC [6]: > 64 µg/mL
MIC [7]: 64 µg/mL (≈ 44.2 µM)
MIC [8]: 64 µg/mL (≈ 44.2 µM)
MIC [9]: 64 µg/mL (≈ 44.2 µM)
MIC [10]: 64 µg/mL (≈ 44.2 µM)
MIC [11]: > 64 µg/mL
MIC [12]: > 64 µg/mL
MIC [13]: > 64 µg/mL
MIC [14]: > 64 µg/mL
MIC [15]: > 64 µg/mL
MIC [16]: 64 µg/mL (≈ 44.2 µM)
MIC [17]: > 64 µg/mL
MIC [18]: > 64 µg/mL
MIC [19]: > 64 µg/mL
MIC [20]: 64 µg/mL (≈ 44.2 µM)
MIC [21]: 64 µg/mL (≈ 44.2 µM)
MIC [22]: > 64 µg/mL
MIC [23]: > 64 µg/mL
MIC [24]: 64 µg/mL (≈ 44.2 µM)
MIC [25]: 32 µg/mL (≈ 22.1 µM)
MIC [26]: 64 µg/mL (≈ 44.2 µM)
MIC [27]: 2 µg/mL (≈ 1.38 µM)
MIC [28]: > 64 µg/mL
Activity [29]: inactive
